In ChEMBL document CHEMBL1148987, “Antimycobacterial coumarins from the sardinian giant fennel (Ferula communis)” (2004):
Converted amounts (≈) assume the structure as drawn.

Key:
Assay type in all cases: functional
[1] = test system: Mycolicibacterium fortuitum; test: Antimycobacterial activity against Mycobacterium fortuitum ATCC 6841 after 72 hrs by MTT assay; conditions: ATCC 6841, 72 h
In short: (§1)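 Standard broth microdilution MIC in Ca2+/Mg2+-adjusted Mueller-Hinton broth; strains kept on Columbia blood agar with 5% defibrinated horse blood. DMSO stocks diluted into MHB, 2-fold series with final range […]. Inoculum from 0.5 McFarland standard in saline, final 5 × 10^5 cfu/mL; 37 °C for 72 h. Growth read by MTT (20 min, 37 °C, blue = growth); MIC = lowest concentration with no growth.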

Mycolicibacterium phlei = test: Antimycobacterial activity against Mycobacterium phlei ATCC 11758 after 72 hrs by MTT assay; conditions: ATCC 11758, 72 h; in short: as §1
Mycolicibacterium aurum = test: Antimycobacterial activity against Mycobacterium aurum after 120 hrs by MTT assay
In short: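 Broth microdilution MIC in Ca2+/Mg2+-adjusted Mueller-Hinton broth; strain maintained on Columbia blood agar with 5% defibrinated horse blood. Compounds dissolved in DMSO, diluted into MHB, 2-fold serial dilutions giving final 512 to 1 μg/mL. Inoculum from 0.5 McFarland in saline, final 5 × 10^5 cfu/mL. Incubated 37 °C, 120 h. MTT added, 20 min at 37 °C; blue indicates growth; MIC = lowest concentration without growth.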

[2] = test system: Mycolicibacterium smegmatis; test: Antimycobacterial activity against Mycobacterium smegmatis ATCC 14468 after 72 hrs by MTT assay; conditions: ATCC 14468, 72 h; in short: as §1

| SMILES | MIC [1] [µg/mL] | MIC (Mycolicibacterium phlei) [µg/mL] | MIC (Mycolicibacterium aurum) [µg/mL] | MIC [2] [µg/mL] |
| --- | --- | --- | --- | --- |
| CC(C)=CCC/C(C)=C/CC/C(C)=C/Cc1c(O)c2ccccc2oc1=O | 2 (≈ 5.46 µM) | 2 (≈ 5.46 µM) | 2 (≈ 5.46 µM) | 0.5 (≈ 1.36 µM) |
| CCCCCCCCCc1c(O)c2ccccc2oc1=O | 3.5 (≈ 12.1 µM) |  |  |  |
| C/C(=C\CC/C(C)=C/Cc1c(O)c2ccccc2oc1=O)CC/C=C(\C)COC(=O)c1ccccc1 | 16 (≈ 32.9 µM) | 2 (≈ 4.11 µM) | 8 (≈ 16.4 µM) | 2 (≈ 4.11 µM) |
| C/C(=C\CC/C(C)=C/CC/C(C)=C/Cc1c(O)c2ccccc2oc1=O)CO | 64 (≈ 167 µM) | 16 (≈ 41.8 µM) | 32 (≈ 83.7 µM) | 16 (≈ 41.8 µM) |
| CC(=O)OC/C(C)=C/CC/C(C)=C/CC/C(C)=C/Cc1c(O)c2ccccc2oc1=O | 32 (≈ 75.4 µM) | 8 (≈ 18.8 µM) | 16 (≈ 37.7 µM) | 8 (≈ 18.8 µM) |
| CC[C@@H](CO)NCCN[C@@H](CC)CO [ETHAMBUTOL] | 8 (≈ 39.2 µM) | 2 (≈ 9.79 µM) | 0.5 (≈ 2.45 µM) | 0.5 (≈ 2.45 µM) |
| NNC(=O)c1ccncc1 [ISONIAZID] | 0.5 (≈ 3.65 µM) | 4 (≈ 29.2 µM) | 2 (≈ 14.6 µM) | 1 (≈ 7.29 µM) |
